The source made the active and inactive calls. No cut-off for these calls is given here.
Legend:
Oryctolagus cuniculus [1] = test: Reduction of intraocular pressure in ocular normotensive New Zealand White rabbit at 2% administered topically to the eye measured for 0.5 to 8 hrs by tonometry; format: functional, organism-based
[2] = Toxicity in New Zealand White rabbit assessed as induction of eye lid closure at 2% administered topically to the eye; set-up: species or system Oryctolagus cuniculus; settings: in vivo, topical_or_ocular
How it was run: (§1)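 Single 25 µl drop given to the left eye of albino rabbits, which were held immobile for one minute afterwards. Irritation was followed by eye throughout the experiment and scored as blinking, head shaking or eyelid closure, with the duration of closure noted in seconds.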

[3] = Toxicity in New Zealand White rabbit assessed as head shaking at 2% administered topically to the eye; set-up: species or system Oryctolagus cuniculus; settings: in vivo, topical_or_ocular; how it was run: as §1
Oryctolagus cuniculus [4] = test: Reduction of intraocular pressure in ocular normotensive New Zealand White rabbit administered topically to the eye measured for 0.5 to 8 hrs by tonometry (reference value: 12.00 +/- 6.81%); format: functional; settings: topical
Carbonic anhydrase 1 = Carbonic anhydrase 1 (Homo sapiens, UniProt P00915); test: Inhibition of human carbonic anhydrase 1 incubated for 15 mins by phenol red staining-based stopped flow CO2 hydrase assay
Carbonic anhydrase 12 = Carbonic anhydrase 12 (Homo sapiens, UniProt O43570); test: Inhibition of human carbonic anhydrase 12 incubated for 15 mins by phenol red staining-based stopped flow CO2 hydrase assay
Oryctolagus cuniculus [5] = test: Reduction of intraocular pressure in ocular normotensive New Zealand White rabbit at 1% administered topically to the eye measured for 0.5 to 8 hrs by tonometry; format: functional, organism-based
[6] = Toxicity in New Zealand White rabbit assessed as induction of eye lid closure at 1% administered topically to the eye; set-up: species or system Oryctolagus cuniculus; settings: in vivo, topical_or_ocular; how it was run: as §1
[7] = Toxicity in New Zealand White rabbit assessed as head shaking at 1% administered topically to the eye; set-up: species or system Oryctolagus cuniculus; settings: in vivo, topical_or_ocular; how it was run: as §1
[8] = Toxicity in New Zealand White rabbit assessed as induction of eye lid closure at 0.5% administered topically to the eye; set-up: species or system Oryctolagus cuniculus; settings: in vivo, topical_or_ocular; how it was run: as §1
[9] = Toxicity in New Zealand White rabbit assessed as head shaking at 0.5% administered topically to the eye; set-up: species or system Oryctolagus cuniculus; settings: in vivo, topical_or_ocular; how it was run: as §1
Carbonic anhydrase 2 = Carbonic anhydrase 2 (Homo sapiens, UniProt P00918); test: Inhibition of human carbonic anhydrase 2 incubated for 15 mins by phenol red staining-based stopped flow CO2 hydrase assay
Carbonic anhydrase 4 = Carbonic anhydrase 4 (Homo sapiens, UniProt P22748); test: Inhibition of human carbonic anhydrase 4 incubated for 15 mins by phenol red staining-based stopped flow CO2 hydrase assay
Oryctolagus cuniculus [10] = test: Reduction of intraocular pressure in ocular normotensive New Zealand White rabbit at 0.5 % administered topically to the eye measured for 0.5 to 8 hrs by tonometry; format: functional, organism-based

Carbonic anhydrase 12, sequence (O43570 whole entry): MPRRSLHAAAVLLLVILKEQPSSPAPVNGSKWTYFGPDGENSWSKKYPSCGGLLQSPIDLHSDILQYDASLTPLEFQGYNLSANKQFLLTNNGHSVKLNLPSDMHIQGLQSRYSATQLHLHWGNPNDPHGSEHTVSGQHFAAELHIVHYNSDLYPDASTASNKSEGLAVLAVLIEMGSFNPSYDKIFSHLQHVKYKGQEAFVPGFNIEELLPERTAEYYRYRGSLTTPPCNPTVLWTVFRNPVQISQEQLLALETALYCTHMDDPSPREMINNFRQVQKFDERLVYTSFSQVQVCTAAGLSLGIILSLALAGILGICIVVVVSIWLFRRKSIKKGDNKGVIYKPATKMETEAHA
Carbonic anhydrase 1, sequence (P00915 whole entry): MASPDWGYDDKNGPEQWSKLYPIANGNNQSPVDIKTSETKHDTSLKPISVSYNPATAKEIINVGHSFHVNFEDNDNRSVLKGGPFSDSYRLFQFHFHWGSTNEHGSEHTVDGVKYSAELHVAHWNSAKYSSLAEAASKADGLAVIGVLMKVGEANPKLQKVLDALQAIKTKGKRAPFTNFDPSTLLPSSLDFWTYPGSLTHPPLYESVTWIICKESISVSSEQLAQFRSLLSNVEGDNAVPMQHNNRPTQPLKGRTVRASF
Carbonic anhydrase 4, sequence (P22748 whole entry): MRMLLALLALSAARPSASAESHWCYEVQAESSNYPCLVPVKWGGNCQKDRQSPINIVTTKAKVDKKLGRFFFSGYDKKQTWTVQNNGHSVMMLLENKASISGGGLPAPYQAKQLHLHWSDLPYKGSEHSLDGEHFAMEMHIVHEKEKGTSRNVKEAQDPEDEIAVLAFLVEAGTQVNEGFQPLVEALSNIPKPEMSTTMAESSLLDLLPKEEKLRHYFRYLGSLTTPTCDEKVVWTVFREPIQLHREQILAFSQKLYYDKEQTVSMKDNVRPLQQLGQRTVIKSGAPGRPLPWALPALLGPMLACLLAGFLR

Compound | Ki (Carbonic anhydrase 1) | Ki (Carbonic anhydrase 12) | Ki (Carbonic anhydrase 2) | Ki (Carbonic anhydrase 4) | Activity (Oryctolagus cuniculus [1]) | Activity [2] | Activity [3] | Emax (Oryctolagus cuniculus [4]) | Activity (Oryctolagus cuniculus [5]) | Activity [6] | Activity [7] | Activity [8] | Activity [9] | Activity (Oryctolagus cuniculus [10])
CCN[C@H]1C[C@H](C)S(=O)(=O)c2sc(S(N)(=O)=O)cc21 [DORZOLAMIDE] | – | – | – | – | Active | Non-Toxic | Non-Toxic | 27.8% | – | – | – | – | – | –
NCCNC(=O)c1ncc(-c2ccc(S(N)(=O)=O)cc2)o1 | 101 nM | 90.1 nM | – | – | – | – | – | 29.6% | Active | Non-Toxic | Non-Toxic | – | – | –
NC1CCN(C(=O)c2ncc(-c3ccc(S(N)(=O)=O)cc3)o2)CC1 | 61.9 nM | 91.5 nM | 0.54 nM | 257 nM | – | – | – | 22% | – | – | – | Toxic | – | inactive

Continued by falling Ki (Carbonic anhydrase 1), values first:

Ki (Carbonic anhydrase 1) | Ki (Carbonic anhydrase 12) | Ki (Carbonic anhydrase 2) | Ki (Carbonic anhydrase 4) | Compound | Activity (Oryctolagus cuniculus [1]) | Activity [2] | Activity [3] | Emax (Oryctolagus cuniculus [4]) | Activity (Oryctolagus cuniculus [5]) | Activity [6] | Activity [7] | Activity [8] | Activity [9] | Activity (Oryctolagus cuniculus [10])
109 nM | 68.5 nM | 5 nM | 420 nM | NS(=O)(=O)c1ccc(-c2cnc(C(=O)N3CCNCC3)o2)cc1 | – | – | – | 35.6% | Active | Non-Toxic | Non-Toxic | – | – | –
50.8 nM | 87.3 nM | – | – | NS(=O)(=O)c1ccc(-c2cnc(C(=O)NC3CCNCC3)o2)cc1 | – | – | – | 19.4% | – | – | – | Non-Toxic | Non-Toxic | –

From ChEMBL document CHEMBL4364335, “Highly hydrophilic 1,3-oxazol-5-yl benzenesulfonamide inhibitors of carbonic anhydrase II for reduction of glaucoma-related intraocular pressure” (Bioorg Med Chem, 2019)
